These results are taken from ChEMBL document CHEMBL2029339, “Acylthiourea, acylurea, and acylguanidine derivatives with potent hedgehog inhibiting activity” (J Med Chem, 2012).

Assay [1] deals with Smoothened (Mus musculus) (UniProt P56726). Description: Inhibition of Smo-mediated Hh signaling in mouse Shh-light2 cells by luciferase reporter gene assay. A general note: Reporter assays use an easily measured gene product as a stand-in for the process of interest.
Assay [2] deals with C3H 10T1/2. Description: Inhibition of SAG-induced differentiation of mouse mesenchymal pluripotent C3H10T1/2 cells to alkaline phosphatase positive oeseoblasts after 6 days. The settings on record: C3H 10T1/2, 6 days.
Assay [3] deals with Smoothened (Mus musculus) (UniProt P56726). Description: Inhibition of Smo-mediated Hh signaling in mouse Shh-light2 cells at 3 uM by luciferase reporter gene assay. The settings on record: Shh Light II.
In assay [4] the test system is C3H 10T1/2. As to the kind of experiment: Inhibition of SAG-induced differentiation of mouse mesenchymal pluripotent C3H10T1/2 cells to alkaline phosphatase positive oeseoblasts at 10 uM after 6 days. The following applies: C3H 10T1/2, 6 days.
Assay [5] deals with Smoothened (Mus musculus) (UniProt P56726). As to the kind of experiment: Inhibition of Smo-mediated Hh signaling in mouse Shh-light2 cells at 0.3 uM by luciferase reporter gene assay. The following applies: Shh Light II.
For assay [6], the target named is Protein smoothened (Homo sapiens, UniProt Q99835). Description: Displacement of BODIPY-labelled cyclopamine from human Smo receptor expressed in HEK293 cells after 2 hrs by fluorescence microscopy. Type of assay: cell-based. In a few lines: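 HEK293 cells stably expressing human Smo, grown on poly-D-lysine coverslips and fixed in 4% paraformaldehyde. BODIPY fluorescence above the no-probe background, normalized to DAPI nuclear area in 3–4 fields per coverslip, given as % of probe-alone signal.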

Assay [7] is filed under the species Rattus norvegicus. Description: Antiproliferative activity against rat cerebellar granule cell precursors at 1 uM by [3H]-thymidine incorporation assay. The class given is functional. In general terms: Incorporation of labelled thymidine or its analogues reports DNA synthesis.
Assay [8] addresses Smoothened (Mus musculus) (UniProt P56726). As to the kind of experiment: Antagonist activity at Smo receptor.
The nature of assay [9]: Antiproliferative activity against SAG-induced rat cerebellar granule cell precursors by [3H]-thymidine incorporation assay. Type of assay: functional. Put shortly: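 Primary rat cerebellar granule cell precursors stimulated with SAG (0.01 μM) together with increasing concentrations of test compound. Proliferation read as [3H]-thymidine incorporation, expressed as % of maximal SAG response. Quadruplicates, n = 3–10 independent experiments. IC50 and Hill coefficient obtained by curve fitting.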

Assay [10] can be described thus: Ratio of cyclopamine IC50 to compound IC50 for inhibition of SAG-induced rat cerebellar granule cell precursors by [3H]-thymidine incorporation assay. Type of assay: functional.
Assay [11] in a line: Ratio of Cur61414 IC50 to compound IC50 for inhibition of SAG-induced rat cerebellar granule cell precursors by [3H]-thymidine incorporation assay. The class given is functional.

SMILES strings stand for the structures. Active and inactive are the calls of the source. No cut-off for these calls is given here.

Protein smoothened, sequence (Q99835 whole entry): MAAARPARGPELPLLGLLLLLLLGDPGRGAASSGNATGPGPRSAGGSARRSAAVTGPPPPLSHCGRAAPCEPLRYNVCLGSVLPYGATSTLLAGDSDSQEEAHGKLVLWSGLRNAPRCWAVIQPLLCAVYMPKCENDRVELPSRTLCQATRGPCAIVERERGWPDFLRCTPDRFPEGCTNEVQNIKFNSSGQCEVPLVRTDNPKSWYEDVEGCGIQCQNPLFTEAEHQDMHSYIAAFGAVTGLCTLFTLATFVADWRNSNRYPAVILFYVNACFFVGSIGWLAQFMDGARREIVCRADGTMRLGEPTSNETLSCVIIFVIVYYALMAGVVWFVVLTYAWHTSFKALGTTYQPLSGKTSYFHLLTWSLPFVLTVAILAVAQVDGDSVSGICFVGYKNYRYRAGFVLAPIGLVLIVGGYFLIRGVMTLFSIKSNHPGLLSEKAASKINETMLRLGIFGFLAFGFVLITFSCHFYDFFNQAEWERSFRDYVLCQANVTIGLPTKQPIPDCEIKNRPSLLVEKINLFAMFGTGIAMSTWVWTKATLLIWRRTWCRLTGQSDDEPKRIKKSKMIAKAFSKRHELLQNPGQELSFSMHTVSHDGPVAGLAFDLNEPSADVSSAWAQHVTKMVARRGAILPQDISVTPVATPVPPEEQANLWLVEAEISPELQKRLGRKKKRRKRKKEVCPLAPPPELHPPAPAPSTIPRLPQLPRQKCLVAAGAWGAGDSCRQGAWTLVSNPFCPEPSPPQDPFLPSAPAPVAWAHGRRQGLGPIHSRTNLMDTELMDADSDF
Smoothened (Mus musculus), sequence (P56726 whole entry, looked up): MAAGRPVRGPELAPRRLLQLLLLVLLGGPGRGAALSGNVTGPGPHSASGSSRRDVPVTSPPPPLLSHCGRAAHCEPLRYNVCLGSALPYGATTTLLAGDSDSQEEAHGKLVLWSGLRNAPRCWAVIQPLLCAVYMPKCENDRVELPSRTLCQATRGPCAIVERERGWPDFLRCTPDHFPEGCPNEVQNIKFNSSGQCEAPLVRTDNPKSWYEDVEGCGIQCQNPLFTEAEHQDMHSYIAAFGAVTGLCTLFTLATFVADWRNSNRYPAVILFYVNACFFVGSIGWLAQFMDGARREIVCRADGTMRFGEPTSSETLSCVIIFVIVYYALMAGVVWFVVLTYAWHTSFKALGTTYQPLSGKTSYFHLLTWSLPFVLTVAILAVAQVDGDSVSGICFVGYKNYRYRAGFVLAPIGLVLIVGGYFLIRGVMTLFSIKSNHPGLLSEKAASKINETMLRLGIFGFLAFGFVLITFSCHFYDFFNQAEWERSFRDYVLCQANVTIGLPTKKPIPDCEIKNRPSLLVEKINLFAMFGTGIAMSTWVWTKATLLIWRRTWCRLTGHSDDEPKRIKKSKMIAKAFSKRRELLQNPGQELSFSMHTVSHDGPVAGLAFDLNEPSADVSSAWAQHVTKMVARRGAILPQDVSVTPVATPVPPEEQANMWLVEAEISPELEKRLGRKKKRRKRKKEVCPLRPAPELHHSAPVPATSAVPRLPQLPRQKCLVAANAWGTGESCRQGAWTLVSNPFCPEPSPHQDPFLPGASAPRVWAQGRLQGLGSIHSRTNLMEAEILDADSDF

A word on the IC50: it is the concentration that inhibits the measured activity by half. A higher IC50 goes with lower potency. Broadly, the inhibition is the relative decrease from the control value, in per cent. Consider `COc1cc(C(=O)NC(=S)Nc2cccc(-c3cc4ccccc4[nH]3)c2)cc(OC)c1OC`, for which the IC50 stood at 180 nM in assay [1] and 280 nM in assay [2]. For the same molecule, the inhibition in assay [3] was 90%. For the same molecule, the inhibition at 10 µM in assay [4] amounted to 102%.

With `COc1cc(C(=O)NC(=S)Nc2ccc(Cl)c(NC(=O)c3ccccc3)c2)cc(OC)c1OC`, the IC50 in [1] turned out to be 190 nM; in assay [2], 990 nM. Also, the inhibition came out at 89% in assay [3] and 69% in [5]. Besides, the inhibition at 10 µM in assay [4] was 96%.

Consider `COc1cc(C(=O)NC(=S)Nc2cccc(-c3cn4ccccc4n3)c2)cc(OC)c1OC`, for which the IC50 is 820 nM in assay [1] and 550 nM in assay [2]. The inhibition in assay [3] stood at 93%. Also, the inhibition at 10 µM in assay [4] was determined as 94%.

Regarding `COc1cc(C(=O)NC(=S)Nc2cccc(NC(=O)c3ccc(-c4ccc(F)cc4)cc3)c2)cc(OC)c1OC`, the IC50 in [1] was determined as 100 nM; in assay [2], 140 nM. The inhibition in assay [3] stood at 97%. Also, in [4], the inhibition at 10 µM worked out at 95%.

As to `COc1cc(C(=O)NC(=O)Nc2cccc(NC(=O)c3ccccc3)c2)cc(OC)c1OC`, the IC50 turned out to be 107 nM in assay [6]; 160 nM in assay [8]; 160 nM in [1]; 130 nM in assay [2]; 106 nM in assay [9]. In addition, the result in [7] was inactive. Besides, the inhibition is 96% in [3] and 76% in [5]. Besides, the inhibition at 10 µM in [4] is 101%.

Regarding `COc1cc(C(=O)NC(=O)Nc2ccc(C)c(NC(=O)c3ccc(-c4ccccc4)cc3)c2)cc(OC)c1OC`, the half-maximal inhibitory concentration (IC50) was found to be 24 nM in assay [6], 13 nM in [1], 25 nM in assay [2] and 6 nM in assay [9]. In addition, the outcome in assay [7] was inactive. In addition, the “Ratio IC50” value in assay [10] and in assay [11] was 20 throughout. For the same molecule, the values for the inhibition in [3] and in assay [5] were 99% and 96%, respectively. In addition, in [4], the inhibition at 10 µM is 101%.

In the case of `COc1cc(C(=O)NC(=S)Nc2cccc(NC(=O)c3ccc(-c4ccccc4)cc3)c2)cc(OC)c1OC`, the values for the IC50 in assay [1] and in assay [2] were 90 nM and 80 nM, respectively. Also, in assay [3], the inhibition was 89%. In assay [4], the inhibition at 10 µM was 62%.

As for `COc1cc(C(=O)NC(=S)Nc2cccc(NC(=O)c3ccccc3)c2)cc(OC)c1OC`, the IC50 in [6] turned out to be 300 nM; in assay [8] it was 650 nM; in assay [1] it was 650 nM; in assay [2], 900 nM; in assay [9], 338 nM. The outcome in assay [7] was inactive. Besides, the results for the inhibition in assay [3] and in assay [5] were 96% and 15%, respectively. Also, the inhibition at 10 µM in assay [4] was determined as 96%.

With `COc1cc(C(=O)NC(=O)Nc2cccc(NC(=O)c3cc4ccccc4[nH]3)c2)cc(OC)c1OC`, the IC50 in assay [1] stood at 110 nM; in [2] it was 220 nM. Moreover, the figures for the inhibition in assay [3] and in assay [5] were 90% and 85%, respectively. In addition, the inhibition at 10 µM in assay [4] came to 97%.

`COc1cc(C(=O)NC(=N)Nc2ccc(C)c(NC(=O)c3cccc(-c4ccccc4)c3)c2)cc(OC)c1OC`: the IC50 was determined as 110 nM in assay [1] and 260 nM in [2].

Consider `COc1cc(C(=O)NC(=O)Nc2ccc(Cl)c(NC(=O)c3ccc(-c4ccccc4)cc3)c2)cc(OC)c1OC`, for which the IC50 in assay [1] came out at 80 nM; in assay [2] it was 100 nM. Further, the inhibition was 98% in assay [3] and 95% in assay [5]. The inhibition at 10 µM in assay [4] is 72%.

On to `COc1cc(C(=O)NC(=N)Nc2ccc(Cl)c(NC(=O)c3ccccc3)c2)cc(OC)c1OC`, for which the IC50 in assay [1] and in assay [2] was 370 nM throughout.

For the molecule `COc1cc(C(=O)NC(=S)Nc2ccc(Cl)c(NC(=O)c3ccc(-c4ccccc4)cc3)c2)cc(OC)c1OC`, the IC50 in [1] is 130 nM; in assay [2], 380 nM. Further, the inhibition in [3] came to 99%; in assay [5], 85%. The inhibition at 10 µM in assay [4] was found to be 101%.

As for `COc1cc(C(=O)NC(=S)Nc2ccc(C)c(C(=O)Nc3ccccc3)c2)cc(OC)c1OC`, the IC50 in assay [1] stood at 1800 nM; in assay [2], 2500 nM. For the same molecule, the results for the inhibition in assay [3] and in assay [5] were 89% and 13%, respectively. Besides, the inhibition at 10 µM in assay [4] was 99%.

Take `COc1cc(C(=O)NC(=N)Nc2ccc(C)c(NC(=O)c3ccc(-c4ccc(F)cc4)cc3)c2)cc(OC)c1OC`: the IC50 in assay [1] turned out to be 14 nM; in [2] it was 11 nM.

As to `CS(=O)(=O)c1ccc(C(=O)Nc2ccc(Cl)c(-c3ccccn3)c2)c(Cl)c1` [VISMODEGIB], the IC50 in assay [2] came to 11 nM; in [9], 4 nM. In addition, in assay [4], the inhibition at 10 µM was 99%.

With `COc1cc(C(=O)NC(=S)Nc2ccc(Cl)c(C(=O)Nc3ccccc3)c2)cc(OC)c1OC`, the results for the IC50 in [1] and in assay [2] were 520 nM and 1500 nM, respectively. In addition, the inhibition came out at 95% in assay [3] and 11% in assay [5]. Moreover, the inhibition at 10 µM in [4] is 96%.

Turning to `COc1cc(C(=O)NC(=N)Nc2ccc(C)c(NC(=O)c3ccc(-c4ccccc4)cc3)c2)cc(OC)c1OC`, the IC50 in assay [6] was 5 nM; in assay [1], 15 nM; in [2] it was 11 nM; in [9], 6 nM. Besides, in assay [7], the outcome was inactive. For the same molecule, the “Ratio IC50” value in [10] and in assay [11] was 20 in each case.

As to `COc1cc(C(=O)NC(=N)Nc2ccc(Cl)c(C(=O)Nc3ccccc3)c2)cc(OC)c1OC`, the IC50 in assay [1] turned out to be 160 nM; in assay [2] it was 440 nM.

Consider `COc1cc(C(=O)NC(=N)Nc2cccc(-c3cc4ccccc4[nH]3)c2)cc(OC)c1OC`, for which the IC50 in assay [1] is 70 nM; in assay [2], 180 nM.

On to `COc1cc(C(=O)NC(=S)Nc2ccc(C)c(NC(=O)c3ccc(-c4ccccc4)cc3)c2)cc(OC)c1OC`, for which the IC50 in assay [6] came to 63 nM; in assay [1] it was 41 nM; in [2], 60 nM; in [9] it was 9 nM. Also, the outcome in assay [7] was inactive. Moreover, the “Ratio IC50” value in assay [10] and in [11] was 20 in each case. For the same molecule, the inhibition in assay [3] and in assay [5] was 98% each time. Besides, in assay [4], the inhibition at 10 µM was determined as 100%.

In the case of `COc1cc(C(=O)NC(=N)Nc2cccc(NC(=O)c3ccccc3)c2)cc(OC)c1OC`, the IC50 in assay [8] amounted to 290 nM; in [1], 290 nM; in assay [2] it was 430 nM.

Turning to `CC1=C2C[C@H]3[C@@H](CC=C4C[C@@H](O)CC[C@@]43C)[C@@H]2CC[C@]12O[C@@H]1C[C@H](C)CN[C@H]1[C@H]2C` [CYCLOPAMINE], the results for the IC50 in assay [2] and in [9] were 620 nM and 100 nM, respectively. Also, the inhibition at 10 µM in [4] worked out at 98%.

As to `COc1cc(C(=O)NC(=N)Nc2ccc(Cl)c(NC(=O)c3ccc(-c4ccccc4)cc3)c2)cc(OC)c1OC`, the IC50 in [1] is 70 nM; in assay [2], 130 nM.

For `COc1cccc(CN(C(=O)CC(C)(C)C)[C@H]2C[C@@H](C(=O)N3CCNCC3)N(Cc3ccc4c(c3)OCO4)C2)c1`, the 50% inhibitory concentration (IC50) was found to be 140 nM in [1], 300 nM in assay [2] and 95 nM in [9].

Regarding `COc1cc(C(=O)NC(=S)Nc2ccc(C)c(NC(=O)c3ccc(-c4ccc(F)cc4)cc3)c2)cc(OC)c1OC`, the IC50 amounted to 29 nM in [1] and 30 nM in assay [2]. Also, the values for the inhibition in [3] and in [5] were 97% and 96%, respectively. Besides, the inhibition at 10 µM in [4] turned out to be 86%.
